Data on 4 molecules can be found in ChEMBL document CHEMBL1141316, “Lyngbyastatins 5-7, potent elastase inhibitors from Floridian marine cyanobacteria, Lyngbya spp” (J Nat Prod, 2007).

The species named for experiment [1] is Sus scrofa. Nature of the experiment: Inhibition of pig trypsin up to 30 uM. Summed up: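 Porcine pancreatic trypsin was run as the chymotrypsin assay: 50 mM Tris-HCl/100 mM NaCl/1 mM CaCl2, pH 7.8, with 10 min preincubation with sample in DMSO at 37 °C. Nα-benzoyl-DL-arginine-4-nitroanilide was the substrate. Absorbance at 405 nm was followed every 5 min for 30 min. Tests were done in triplicate, with PMSF as positive control.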

A short description of experiment [2]: Inhibition of pig elastase. Set-up: species or system Sus scrofa. Summed up:
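Porcine pancreatic elastase, 75 µg/mL stock in Tris-HCl pH 8.0. Enzyme was preincubated with test sample (5% DMSO final) at 30 °C for 20 min. Then N-succinyl-Ala-Ala-Ala-p-nitroanilide was added at 1.5 mM final (Km). Absorbance increase at 405 nm was read every 5 min for 30 min. Dilution series in DMSO ran from 1 mM to 100 pM, in triplicate, with PMSF as positive control.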

Experiment [3] in a line: Inhibition of bovine alpha chymotrypsin. Set-up: species or system Bos taurus. In a few lines:
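Bovine pancreatic alpha-chymotrypsin, 1 mg/mL stock in 50 mM Tris-HCl/100 mM NaCl/1 mM CaCl2, pH 7.8. Enzyme was preincubated with test sample in DMSO at 37 °C for 10 min. Then N-succinyl-Gly-Gly-Phe-p-nitroanilide was added at 0.75 mM final (≈Km). Absorbance rise at 405 nm was read every 5 min for 30 min. Samples were log/2 dilutions from 1 mM to 100 pM stocks, in triplicate, with PMSF as positive control.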

Activity calls are given as the source filed them. No cut-off for these calls is given here.

As to `C/C=C1\NC(=O)[C@@H](NC(=O)[C@H](CCC(N)=O)NC(=O)CCCCC)[C@@H](C)OC(=O)[C@H](C(C)C)NC(=O)[C@H](Cc2ccc(O)cc2)N(C)C(=O)[C@H](Cc2ccccc2)N2C(=O)[C@H](CC[C@H]2O)NC1=O` [LYNGBYASTATIN 7], the result in experiment [1] was inactive.
For the molecule `C/C=C1\NC(=O)[C@@H](NC(=O)[C@H](CCc2ccc(O)cc2)NC(=O)[C@H](C)NC(=O)[C@H](O)CO)[C@@H](C)OC(=O)[C@H](C(C)C)NC(=O)[C@H](Cc2ccc(O)cc2)N(C)C(=O)[C@H](Cc2ccccc2)N2C(=O)[C@H](CC[C@H]2O)NC1=O` [LYNGBYASTATIN 5], the outcome in experiment [1] was inactive. Moreover, the IC50 in experiment [2] came to 3.2 nM; in experiment [3] it was 2800 nM.
The matching figures for `C/C=C1\NC(=O)[C@@H](NC(=O)[C@H](CCc2ccc(O)cc2)NC(=O)[C@H](C)NC(=O)[C@H](O)COS(=O)(=O)O)[C@@H](C)OC(=O)[C@H](C(C)C)NC(=O)[C@H](Cc2ccc(O)cc2)N(C)C(=O)[C@H](Cc2ccccc2)N2C(=O)[C@H](CC[C@H]2OC)NC1=O` [LYNGBYASTATIN 6]: “inactive”, 3.3 nM and 2500 nM.
The matching figures for `C/C=C1\NC(=O)[C@@H](NC(=O)[C@H](CCC(N)=O)NC(=O)CCC)[C@@H](C)OC(=O)[C@H](C(C)C)NC(=O)[C@H](Cc2ccc(O)cc2)N(C)C(=O)[C@H](Cc2ccccc2)N2C(=O)[C@H](CC[C@H]2O)NC1=O` [SOMAMIDE B]: “inactive”, 9.5 nM and 4200 nM.
